Test [1] has as its system Klebsiella pneumoniae. The test can be described thus: Antibacterial activity against Klebsiella pneumoniae at 100 ug/ml after 18 hrs by cup plate method. The test is classed as functional. As to conditions: read-out: DIZ. In outline: (§1)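 Agar well diffusion on Mueller-Hinton agar. Inoculum was adjusted to a 0.5 McFarland standard (about […] × 10⁸ CFU/mL) and swabbed over the plate three times, rotating about 60° each time, then the rim was swabbed. Compounds in DMSO went into duplicate 6 mm wells. Plates were incubated at 37 °C for 18 h and inhibition zone diameter read to the nearest mm. DMSO negative control; streptomycin and ciprofloxacin positive controls.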

For test [2], the system named is Bacillus subtilis. The test can be described thus: Antibacterial activity against Bacillus subtilis at 100 ug/ml after 18 hrs by cup plate method. It is filed as functional. Particulars: read-out: DIZ. The method, boiled down: as §1
Test [3] has as its system Candida albicans. Kind of test: Antifungal activity against Candida albicans MTCC 227 at 100 ug/ml after 48 hrs by cup plate method. The test is classed as functional. Particulars: MTCC 227, 48 h, read-out: IZ. In outline: (§2)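 Agar well (cup plate) diffusion on potato dextrose agar 39 g/L, with compounds dissolved in DMSO. Plates were incubated at 28 ± 2 °C for 48 h and inhibition zones measured to the nearest mm. Three replicates per treatment. Amphotericin B positive control; solvent control included.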

Test [4] relates to Staphylococcus aureus. Kind of test: Antibacterial activity against Staphylococcus aureus at 50 ug/ml after 18 hrs by cup plate method. The test is classed as functional. As to conditions: read-out: DIZ. The method, boiled down: as §1
Test [5] relates to Staphylococcus epidermidis. The test can be described thus: Antibacterial activity against Staphylococcus epidermidis at 100 ug/ml after 18 hrs by cup plate method. The test is classed as functional. As to conditions: read-out: DIZ. The method, boiled down: as §1
Test [6] concerns Pseudomonas aeruginosa. Kind of test: Antibacterial activity against Pseudomonas aeruginosa at 100 ug/ml after 18 hrs by cup plate method. It is filed as functional. Particulars: read-out: DIZ. In outline: as §1
The test system of test [7] is Escherichia coli. Kind of test: Antibacterial activity against Escherichia coli at 50 ug/ml after 18 hrs by cup plate method. The test is classed as functional. In outline: as §1
Test [8] has as its system Klebsiella pneumoniae. Kind of test: Antibacterial activity against Klebsiella pneumoniae at 50 ug/ml after 18 hrs by cup plate method. It is filed as functional. In outline: as §1
Test [9] has as its system Bacillus subtilis. Kind of test: Antibacterial activity against Bacillus subtilis at 50 ug/ml after 18 hrs by cup plate method. It is filed as functional. The method, boiled down: as §1
The subject of test [10] is Candida albicans. The test can be described thus: Antifungal activity against Candida albicans MTCC 227 at 50 ug/ml after 48 hrs by cup plate method. It is filed as functional. In outline: (§3)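 Agar well (cup plate) diffusion on potato dextrose agar 39 g/L. Compounds dissolved in DMSO and loaded into 6 mm wells. Incubated at 28 ± 2 °C for 48 h. Inhibition zone diameter measured to the nearest millimetre, three replicates per treatment. DMSO solvent as negative control, amphotericin B as positive control.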

In test [11] the test system is Mycobacterium tuberculosis. The test can be described thus: Antimycobacterial activity against Mycobacterium tuberculosis H37Rv after 3 to 4 weeks by broth microdilution assay. It is filed as functional. The method, boiled down:
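MIC by broth microdilution on compounds active in a single-concentration primary screen. Plates incubated 3–4 weeks at 37 °C in a CO₂ incubator. Wells read visually for absence of growth turbidity.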

Test [12] relates to Escherichia coli. The test can be described thus: Antibacterial activity against Escherichia coli at 100 ug/ml after 18 hrs by cup plate method. It is filed as functional. Particulars: read-out: DIZ. The method, boiled down: as §1
Test [13] deals with Staphylococcus epidermidis. The test can be described thus: Antibacterial activity against Staphylococcus epidermidis at 50 ug/ml after 18 hrs by cup plate method. As to conditions: read-out: DIZ. It is filed as functional. In outline: as §1
In test [14] the test system is Pseudomonas aeruginosa. The test can be described thus: Antibacterial activity against Pseudomonas aeruginosa at 50 ug/ml after 18 hrs by cup plate method. The test is classed as functional. In outline:
as §1

Test [15] has as its system Staphylococcus aureus. The test can be described thus: Antibacterial activity against Staphylococcus aureus at 100 ug/ml after 18 hrs by cup plate method. Particulars: read-out: DIZ. The test is classed as functional. In outline: as §1
Test [16] has as its system Klebsiella pneumoniae. Kind of test: Antibacterial activity against Klebsiella pneumoniae at 25 ug/ml after 18 hrs by cup plate method. It is filed as functional. Particulars: read-out: DIZ. In outline: as §1
In test [17] the test system is Pseudomonas aeruginosa. The test can be described thus: Antibacterial activity against Pseudomonas aeruginosa at 25 ug/ml after 18 hrs by cup plate method. The test is classed as functional. Particulars: read-out: DIZ. In outline: as §1
The test system of test [18] is Candida albicans. The test can be described thus: Antifungal activity against Candida albicans MTCC 227 at 20 ug/ml after 48 hrs by cup plate method. It is filed as functional, organism-based. The method, boiled down:
as §3

In a further test the test system is Aspergillus niger. Kind of test: Antifungal activity against Aspergillus niger at 20 ug/ml after 48 hrs by cup plate method. It is filed as functional, organism-based. In outline:
as §2

The next test has as its system Aspergillus sp. The test can be described thus: Antifungal activity against Aspergillus sp. at 20 ug/ml after 48 hrs by cup plate method. The test is classed as functional, organism-based. The method, boiled down:
as §2

The source made the active and inactive calls. No cut-off for these calls is given here.

As to `CN1C(N2CCN(Cc3ccc([N+](=O)[O-])s3)CC2)=NS(=O)(=O)c2ccccc21`, the zone of inhibition at 100 µg/mL in the test on Klebsiella pneumoniae [1] is 12 mm; in the test on Bacillus subtilis [2] it was 18 mm; with Candida albicans [3] it was 17 mm; in test [5], 16 mm; in the test with Pseudomonas aeruginosa [6], 13 mm; in the test with Escherichia coli [12], 16 mm. Besides, in the test with Staphylococcus aureus [15], the zone of inhibition at 100 µg/mL stood at 12 mm. For the same compound, the zone of inhibition at 50 µg/mL came to 10 mm in the test on Staphylococcus aureus [4] and 14 mm in test [13]. The “diameter of the inhibition zone (DIZ)” value with Escherichia coli [7], in the test on Klebsiella pneumoniae [8], in the test with Bacillus subtilis [9] and in the test on Pseudomonas aeruginosa [14] was “inactive” in each case. Further, the “inhibition zone (IZ)” value in the test on Candida albicans [10] was “inactive”. The minimal inhibitory concentration (MIC) – broadly, the lowest concentration that inhibits growth of the organism – in [11] is more than 16 µg/mL.

For the compound `O=C(O)c1cn(C2CC2)c2cc(N3CCNCC3)c(F)cc2c1=O` [CIPROFLOXACIN], the zone of inhibition at 50 µg/mL in the test on Staphylococcus aureus [4] is 26 mm; with Escherichia coli [7] (read-out: DIZ) it was 38 mm; in the test with Klebsiella pneumoniae [8] (read-out: DIZ) it was 20 mm; with Bacillus subtilis [9] (read-out: DIZ), 32 mm; in test [13], 34 mm; with Pseudomonas aeruginosa [14] (read-out: DIZ), 30 mm. Moreover, the results for the zone of inhibition at 25 µg/mL in the test with Klebsiella pneumoniae [16] and in the test on Pseudomonas aeruginosa [17] were 21 mm and 40 mm, respectively. Moreover, the “inhibition zone (IZ)” value in the test with Candida albicans [10] was “inactive”.

In the case of NYSTATIN, the “inhibition zone (IZ)” value in the test with Candida albicans [18] was “inactive”. The inhibition zone (IZ) worked out at 26 mm in the test with Aspergillus niger and 16 mm in the test with Aspergillus sp..

The values above are taken from ChEMBL document CHEMBL1250501, “Anti-tubercular agents. Part 5: synthesis and biological evaluation of benzothiadiazine 1,1-dioxide based congeners” (Eur J Med Chem, 2010).
